Test results reported in ChEMBL document CHEMBL4028857, “Anchimerically Activated ProTides as Inhibitors of Cap-Dependent Translation and Inducers of Chemosensitization in Mantle Cell Lymphoma” (J Med Chem, 2017).
Calls of active or inactive are those of the source. The rule behind the calls is not given here.

Legend:
[1] = tested on: Mino; assay: Antiproliferative activity against human Mino cells at 100 uM preincubated for 48 hrs followed by thymidine addition measure after 16 hrs by Thymidine incorporation assay; assay type: functional, cell-based
Method in brief: (§1)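 MCL lines treated 48 h with compound re-added daily, alone or with co-drug (ibrutinib 25 µM where used), then thymidine added for a further 16 h; proliferation read as thymidine incorporation.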

[2] = molecular target: Eukaryotic translation initiation factor 4E-binding protein 1 (Homo sapiens) (UniProt Q13541); assay: Inhibition of 4EBP1 phosphorylation at Thr 37/46 residues in human Mino cells at 10 to 25 uM after 48 hrs by Western blot analysis; assay type: cell-based
Method in brief: (§2)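 MCL cell lines treated with ProTide 48 h. Lysates were protein-quantified, then immunoblotted.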

[3] = molecular target: Eukaryotic translation initiation factor 4E (Homo sapiens) (UniProt P06730); assay: Inhibition of eIF4E in human Mino cells assessed as down regulation of c-Myc protein expression at 10 to 25 uM after 48 hrs by Western blot analysis; assay type: cell-based; method in brief: as §2
[4] = molecular target: Eukaryotic translation initiation factor 4E-binding protein 1 (Homo sapiens) (UniProt Q13541); assay: Inhibition of 4EBP1 phosphorylation at Ser 65 residues in human Mino cells at 10 to 25 uM after 48 hrs by Western blot analysis; assay type: cell-based; method in brief: as §2
[5] = Cytotoxicity against human Mino cells assessed as reduction in cell survival at 25 uM after 48 hrs by Annexin V/propidium iodide based flow cytometric analysis
Method in brief: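 MCL cell lines exposed to ProTide 48 h, re-dosed daily. Survival read by Annexin V/PI staining on flow cytometry.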

[6] = tested on: Mino; assay: Antiproliferative activity against human Mino cells at 25 uM preincubated for 48 hrs followed by thymidine addition measure after 16 hrs by Thymidine incorporation assay; assay type: functional, cell-based
Method in brief: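 MCL cell lines exposed to ProTide 48 h with fresh compound added every day, then thymidine added for a further 16 h. Proliferation read as thymidine incorporation.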

[7] = tested on: Plasma; assay: Prodrug activation in Sprague-Dawley rat plasma assessed as 2-amino-7-(2-(4-chlorophenoxy)ethyl)-9-((2R,3R,4S,5R)-3,4-dihydroxy-5-(phosphonooxymethyl)tetrahydrofuran-2-yl)-6-oxo-6,9-dihydro-1H-purin-7-ium level at 2.5 mg/kg, iv measured at 5 mins by LC-MS/MS analysis; assay type: organism-based; details: in vivo
Method in brief: (§3)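 Female Sprague-Dawley rats (250-274 g, n=3, catheterized femoral/jugular veins) dosed once p.o. by gavage (25 mg/kg) then, after a 3-day washout, i.v. (2.5 mg/kg). Formulation: 10 mg/mL in 0.5% aqueous CMC with 5% DMSO. Serial blood draws to 480 min into K2EDTA; plasma protein-precipitated with acetonitrile plus internal standards; LC-MS/MS (positive MRM); non-compartmental PK; %F from dose-normalized AUC per rat.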

[8] = tested on: Rattus norvegicus; assay: AUC (0 to 8 hrs) in Sprague-Dawley rat plasma assessed as 2-amino-7-(2-(4-chlorophenoxy)ethyl)-9-((2R,3R,4S,5R)-3,4-dihydroxy-5-(phosphonooxymethyl)tetrahydrofuran-2-yl)-6-oxo-6,9-dihydro-1H-purin-7-ium at 2.5 mg/kg, iv by LC-MS/MS analysis; assay type: ADME, organism-based; parameters: time < 8 hr, dose 2.5 mg/kg, route intravenous; details: in vivo; method in brief: as §3
[9] = Clearance in Sprague-Dawley rat at 2.5 mg/kg, iv by LC-MS/MS analysis; assay type: ADME, organism-based; details: Sprague-Dawley, in vivo; method in brief: as §3
[10] = molecular target: T1, Adenosine 5'-monophosphoramidase HINT1 (Homo sapiens, UniProt P49773); assay: Prodrug activation in human GRANTA-519 cells assessed as Hint1 mediated 2-amino-7-(2-(4-chlorophenoxy)ethyl)-9-((2R,3R,4S,5R)-3,4-dihydroxy-5-(phosphonooxymethyl)tetrahydrofuran-2-yl)-6-oxo-6,9-dihydro-1H-purin-7-ium formation per 5 million cells at 150 uM after 12 hrs by LC-MS/MS analysis; assay type: cell-based
Method in brief: (§4)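 Five million MCL cells in RPMI/10% FBS with penicillin, streptomycin and L-glutamine were exposed to compound (150 µM) for 12 h at 37 °C. Cells were washed in cold PBS, extracted in MeOH/NH4OAc (60:40) with 80 fmol internal standards, freeze-thawed three times, then filtered and dried. Residue was taken up in HEPES for LC-MS/MS, quantified against an internal-standard curve.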

[11] = Volume of distribution in Sprague-Dawley rat at 2.5 mg/kg, iv by LC-MS/MS analysis; assay type: ADME, organism-based; details: in vivo
Method in brief: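 Female Sprague-Dawley rats (n=3, 250-274 g) with catheters; compound in 0.5% aqueous CMC with 5% DMSO given as a single i.v. injection, 2.5 mg/kg. Blood drawn at 0–480 min into K2EDTA tubes. Plasma precipitated with acetonitrile containing internal standards, then LC-MS/MS in positive MRM mode. Parameters from non-compartmental analysis.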

[12] = molecular target: T1, Adenosine 5'-monophosphoramidase HINT1; assay: Prodrug activation in human Mino cells assessed as Hint1 mediated 2-amino-7-(2-(4-chlorophenoxy)ethyl)-9-((2R,3R,4S,5R)-3,4-dihydroxy-5-(phosphonooxymethyl)tetrahydrofuran-2-yl)-6-oxo-6,9-dihydro-1H-purin-7-ium formation per 5 million cells at 150 uM after 12 hrs by LC-MS/MS analysis; assay type: cell-based
Method in brief: (§5)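 Mantle cell lymphoma cells (five million) grown in RPMI with 10% FBS, penicillin/streptomycin and L-glutamine at 37 °C, 5% CO2, then exposed to 150 µM compound for 12 h at 37 °C. Washed with ice-cold PBS, pellet extracted in MeOH/NH4OAc (60:40) with 80 fmol internal standards, three liquid-N2 freeze–thaw cycles, filtered, dried, redissolved in 20 mM HEPES pH 7.2. Analysed by LC-MS/MS against a standard curve.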

[13] = Drug uptake in human Mino cells assessed per 5 million cells at 150 uM after 12 hrs by LC-MS/MS analysis; assay type: ADME, cell-based; method in brief: as §4
[14] = Half life in Sprague-Dawley rat at 2.5 mg/kg, iv by LC-MS/MS analysis; assay type: ADME, organism-based; details: in vivo; method in brief: as §3
[15] = AUC (0 to 8 hrs) in Sprague-Dawley rat plasma at 25 mg/kg, po by LC-MS/MS analysis; assay type: ADME, organism-based; parameters: time < 8 hr, dose 25 mg/kg, route oral; method in brief: as §3
[16] = tested on: Granta-519; assay: Drug uptake in human GRANTA-519 cells assessed per 5 million cells at 150 uM after 12 hrs by LC-MS/MS analysis; assay type: ADME, cell-based; details: granta-519, 12 h; method in brief: as §4
[17] = molecular target: T1, Adenosine 5'-monophosphoramidase HINT1; assay: Prodrug activation in human Z138 cells assessed as Hint1 mediated 2-amino-7-(2-(4-chlorophenoxy)ethyl)-9-((2R,3R,4S,5R)-3,4-dihydroxy-5-(phosphonooxymethyl)tetrahydrofuran-2-yl)-6-oxo-6,9-dihydro-1H-purin-7-ium formation per 5 million cells at 150 uM after 12 hrs by LC-MS/MS analysis; assay type: cell-based; method in brief: as §5
[18] = Oral bioavailability in Sprague-Dawley rat at 25 mg/kg by LC-MS/MS analysis; assay type: ADME, organism-based; details: in vivo; method in brief: as §3
[19] = tested on: Z-138; assay: Drug uptake in human Z138 cells assessed per 5 million cells at 150 uM after 12 hrs by LC-MS/MS analysis; assay type: ADME, cell-based; details: z-138, 12 h; method in brief: as §4
[20] = AUC (0 to 8 hrs) in Sprague-Dawley rat plasma at 2.5 mg/kg, iv by LC-MS/MS analysis; assay type: ADME, organism-based; parameters: time < 8 hr, dose 2.5 mg/kg, route intravenous; method in brief: as §3
[21] = tested on: Mino; assay: Antiproliferative activity against human Mino cells at […] preincubated for 48 hrs followed by thymidine addition measure after 16 hrs by Thymidine incorporation assay; assay type: functional, cell-based; method in brief: as §1
[22] = Half life in HEPES buffer at 80 uM at pH 7.2 by RP-HPLC analysis; assay type: physicochemical
Method in brief: (§6)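 Compound at 80 µM in 20 mM HEPES (pH 7.2 or 2.0) incubated at 37 °C; aliquots analyzed by RP-HPLC at 0, 1, 4, 6, 12, 18 and 24 h to follow methylthioalkyl deprotection and derive half-life.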

[23] = Half life in HEPES buffer at 80 uM at pH 2 by RP-HPLC analysis; assay type: physicochemical; method in brief: as §6

T1 sequence (P49773 whole entry): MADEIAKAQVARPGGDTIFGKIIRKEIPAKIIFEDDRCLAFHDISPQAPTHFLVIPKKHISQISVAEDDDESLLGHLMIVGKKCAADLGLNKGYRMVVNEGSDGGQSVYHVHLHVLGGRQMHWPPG
Chain of Eukaryotic translation initiation factor 4E-binding protein 1 (Homo sapiens) (Q13541 whole entry): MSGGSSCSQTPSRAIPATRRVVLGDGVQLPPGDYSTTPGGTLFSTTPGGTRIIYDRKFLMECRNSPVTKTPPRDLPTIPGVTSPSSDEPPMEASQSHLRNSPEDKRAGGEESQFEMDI
Chain of Eukaryotic translation initiation factor 4E (Homo sapiens) (P06730 whole entry): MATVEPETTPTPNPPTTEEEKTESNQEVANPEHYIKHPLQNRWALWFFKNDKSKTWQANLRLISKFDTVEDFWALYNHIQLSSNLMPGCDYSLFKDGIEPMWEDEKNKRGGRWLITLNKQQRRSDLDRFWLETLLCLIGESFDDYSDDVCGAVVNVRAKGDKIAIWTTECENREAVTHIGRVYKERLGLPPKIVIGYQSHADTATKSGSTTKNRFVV

**Q.** With `C[C@@H]1C[C@H]2[C@@H]3CCC4=CC(=O)C=C[C@]4(C)[C@@]3(F)[C@@H](O)C[C@]2(C)[C@@]1(O)C(=O)CO` as the compound, how does the Activity [1] read?
**A.** The Activity was “Active”.

**Q.** Which results are given for `C=CC(=O)N1CCC[C@@H](n2nc(-c3ccc(Oc4ccccc4)cc3)c3c(N)ncnc32)C1` [IBRUTINIB]?
**A.** inhibition [2]: inactive; inhibition [3]: Active; inhibition [4]: Active; Activity [5]: Non-Toxic; Activity [6]: inactive

**Q.** With `Nc1nc2c(c(=O)[nH]1)[n+](CCOc1ccc(Cl)cc1)cn2[C@@H]1O[C@H](COP(=O)(O)NCCc2c[nH]c3ccccc23)[C@@H](O)[C@H]1O` as the compound, how does the Drug metabolism [7] read?
**A.** The Drug metabolism was 583 ng/mL.

**Q.** And the AUC [8]?
**A.** Its AUC is 13.1 µg·min/mL.

**Q.** What about the clearance [9] of the same compound?
**A.** Its clearance is 300 mL/min/kg.

**Q.** And the Drug metabolism [10]?
**A.** The Drug metabolism was 5.23 pmol.

**Q.** And the Vd [11]?
**A.** The Vd was 70 L/kg.

**Q.** What about the Drug metabolism [12] of the same compound?
**A.** The Drug metabolism was 7.49 pmol.

**Q.** And the Drug uptake [13]?
**A.** Its Drug uptake is 0.59 pmol.

**Q.** And the half-life [14]?
**A.** The half-life was 2.72 h.

**Q.** What about the AUC(0-t) at 8 h [15] of the same compound?
**A.** Its AUC(0-t) at 8 h is 31.7 ng·h/mL.

**Q.** And the Drug uptake [16]?
**A.** Its Drug uptake is 1.52 pmol.

**Q.** And the Drug metabolism [17]?
**A.** The Drug metabolism was 0.523 pmol.

**Q.** And the bioavailability [18]?
**A.** Its bioavailability is under 1%.

**Q.** And the Drug uptake [19]?
**A.** The Drug uptake was 0.163 pmol.

**Q.** What about the AUC(0-t) at 8 h [20] of the same compound?
**A.** Its AUC(0-t) at 8 h is 147 ng·h/mL.

**Q.** For `COc1cccc2c1C(=O)c1c(O)c3c(c(O)c1C2=O)C[C@@](O)(C(=O)CO)C[C@@H]3O[C@H]1C[C@H](N)[C@H](O)[C@H](C)O1`, which Activity [21] is on record?
**A.** The Activity was “inactive”.

**Q.** Which half-life at 80 µM [22] does the source give for `CSCCCOP(=O)(NCCc1c[nH]c2ccccc12)OC[C@H]1O[C@@H](n2c[n+](CCOc3ccc(Cl)cc3)c3c(=O)[nH]c(N)nc32)[C@H](O)[C@@H]1O` (some centres undefined) here?
**A.** The half-life at 80 µM was over 60 h.

**Q.** With `CSCCCCOP(=O)(NCCc1c[nH]c2ccccc12)OC[C@H]1O[C@@H](n2c[n+](CCOc3ccc(Cl)cc3)c3c(=O)[nH]c(N)nc32)[C@H](O)[C@@H]1O` (some centres undefined) as the compound, how does the half-life at 80 µM [22] read?
**A.** The half-life at 80 µM was 10.4 h.

**Q.** What about the half-life at 80 µM [23] of the same compound?
**A.** Its half-life at 80 µM is 13 h.
